Activity calls are given as the source filed them. The calls are words filed in the database; no cut-off is given here.
What was measured:
Plasmodium berghei [1] = experiment: Antimalarial activity against sporozoite stage of Plasmodium berghei infected in human Huh7 cells assessed as remaining parasite infection at 10 uM pre-incubated for 24 hrs followed by parasite infection measured after 48 hrs by bioluminescence assay; conditions: Huh-7
Plasmodium falciparum [2] = experiment: Antimalarial activity against 4th to 5th gametocyte stage of Plasmodium falciparum 3D7elo1-pfs16-CBG99 assessed as inhibition of gametocyte viability by luciferase reporter gene assay; format: functional, organism-based
Outline: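 Stage IV–V gametocytes of luciferase-expressing 3D7elo1-pfs16-CBG99 strain (CBG99 under pfs16 promoter); luciferase activity as viability read-out. Viability = 100×(treated−blank)/(untreated−blank), blank = 100 nM epoxomicin-treated sample. Epoxomicin and dihydroartemisinin as positive controls. IC50 from nonlinear regression of dose–response; mean of three experiments in duplicate.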

Plasmodium berghei [3] = experiment: Antimalarial activity against sporozoite stage of Plasmodium berghei infected in human Huh7 cells assessed as inhibition of parasite infection pre-incubated for 24 hrs followed by parasite infection measured after 48 hrs by bioluminescence assay; format: functional, organism-based; conditions: Huh-7
HepG2 = experiment: Cytotoxicity against human HepG2 cells after 48 hrs by MTT assay; format: cell-based; conditions: HepG2, 48 h
[4] = Half life in mouse liver microsomes at 1 uM by LC-MS/MS analysis; format: ADME
Hepatocyte [5] = experiment: Drug metabolism in mouse hepatocytes assessed as monohydroxylated metabolite formation at 1 uM after 60 mins by LC-MS/MS analysis; format: ADME, cell-based; conditions: 1 h
Outline: (§1)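 Hepatocyte incubation of 1 μM compound at 37 °C, in duplicate. Supernatants analysed by LC-MS/MS, with SRM monitoring of phase I and II metabolites (oxidation, demethylation, dehydrogenation, glucuronidation, oxidation + glucuronidation).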

Plasmodium berghei [6] = experiment: Antimalarial activity against sporozoite stage of Plasmodium berghei infected in human Huh7 cells assessed as remaining parasite infection at 2 uM pre-incubated for 24 hrs followed by parasite infection measured after 48 hrs by bioluminescence assay; conditions: Huh-7
Hepatocyte [7] = experiment: Drug metabolism in mouse hepatocytes assessed as dihydroxylated metabolite formation at 1 uM after 60 mins by LC-MS/MS analysis; format: ADME, cell-based; conditions: 1 h
Outline: as §1

Plasmodium berghei [8] = experiment: Antimalarial activity against Plasmodium berghei ANKA infected in C57Bl6 mouse at 40 mg/kg/day, po on days 3 to 5 by Thompson test; format: functional
Hepatocyte [9] = experiment: Half life in human hepatocytes at 1 uM by LC-MS/MS analysis; format: ADME, cell-based
Outline: (§2)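 Cryopreserved human or mouse hepatocytes equilibrated for 30 min at 37 °C, then given 1 μM final compound in duplicate at 37 °C. Samples quenched at set times in ice-cold methanol with internal standards. Parent depletion by LC-MS/MS (MRM) as % of time zero, fitted to first-order decay. t1/2 = 0.693/k, and CLint derived from it. Verapamil and warfarin served as controls.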

[10] = Octanol-water partition coefficient, logP of the compound; format: physicochemical
Plasmodium berghei [11] = experiment: Antimalarial activity against Plasmodium berghei ANKA infected in po dosed C57Bl6 mouse administered on day 3 to 5 by Thompson test; format: functional
Outline: (§3)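 Modified Thompson test: C57Bl6 female mice inoculated intraperitoneally on day 0 with 1×10^6 P. berghei ANKA-infected erythrocytes; compound suspended in 0.5% hydroxyethylcellulose–0.1% Tween 80, given orally once daily on days 3, 4 and 5 post infection. Parasitemia by Giemsa-stained thin tail-blood smears on days 0, 3, 6, 10, 13, 17, 20, 24, 27, 31. Cure = survival without parasitemia to day 31.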

[12] = Intrinsic clearance in mouse hepatocytes assessed per 10^6 cells at 1 uM by LC-MS/MS analysis; format: ADME, cell-based, Hepatocyte; conditions: read-out: CLH
Outline: as §2

Hepatocyte [13] = experiment: Drug metabolism in human hepatocytes assessed as dihydroxylated metabolite formation at 1 uM after 60 mins by LC-MS/MS analysis; format: ADME, cell-based; conditions: 1 h
Outline: as §1

Plasmodium berghei [14] = experiment: Antimalarial activity against Plasmodium berghei ANKA infected in C57Bl6 mouse at 160 mg/kg/day, po measured on day 3 to 5 by Thompson test; format: functional
[15] = Inhibition of beta hematin formation measured as hemin equivalent after 18 hrs; format: physicochemical
Outline: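 Hemin (16 mM in DMSO) mixed with compound at 0.125–5 mol equiv to hemin, plus water and 8 M acetate buffer pH 5.2, 25% DMSO final. Incubated 18 h at 37 °C. Pellet washed with DMSO, dissolved in 0.1 M NaOH, absorbance read at 405 nm (corrected at 670 nm) against a hemin calibration.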

Plasmodium falciparum [16] = experiment: Antimalarial activity against chloroquine-resistant Plasmodium falciparum W2 after 48 hrs by [3H]hypoxanthine incorporation assay; format: functional, organism-based
Outline: (§4)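 P. falciparum D6 (Sierra I/UNC clone), W2 (Indochina I clone), TM91C235 (South-East Asian clone) cultured with compound; growth inhibition by [3H]hypoxanthine incorporation (modified Desjardins/Milhous method). Chloroquine, mefloquine, artemisinin as positive controls. IC50 in nM; technical triplicates, curve fits R2 0.96–1.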

Hepatocyte [17] = experiment: Drug metabolism in human hepatocytes assessed as monohydroxylated metabolite formation at 1 uM after 60 mins by LC-MS/MS analysis; format: ADME, cell-based; conditions: 1 h
Outline: as §1

Plasmodium falciparum [18] = experiment: Antimalarial activity against chloroquine-susceptible Plasmodium falciparum D6 after 48 hrs by [3H]hypoxanthine incorporation assay; format: functional, organism-based
Outline: as §4

Plasmodium berghei [19] = experiment: Antimalarial activity against Plasmodium berghei ANKA infected in C57Bl6 mouse at 80 mg/kg/day, po measured on day 3 to 5 by Thompson test; format: functional
Mus musculus [20] = experiment: Toxicity in Plasmodium berghei ANKA infected C57Bl6 mouse at 160 mg/kg/day, po administered for 3 days measured 2 times a day for 31 days; format: organism-based; conditions: in vivo, 744 h
Plasmodium berghei [21] = experiment: Antimalarial activity against sporozoite stage of Plasmodium berghei ANKA infected in C57Bl/6J mouse assessed as reduction in liver parasite load at 50 mg/kg/, po administered for 3 days measured after 48 hrs by luciferase reporter gene assay relative to control; format: functional; design: scale not given: the % may be the effect or the level left
Outline: (§5)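 C57BL/6J mice dosed by oral gavage (DMSO in sunflower oil) on three consecutive days: 24 h before, at, and 24 h after intravenous infection with luciferase-expressing P. berghei sporozoites. Controls got vehicle. Liver parasite load measured by in vivo luminescence 46–48 h after infection, after subcutaneous luciferin, expressed as % of controls. Two independent experiments.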

Plasmodium berghei [22] = experiment: Antimalarial activity against sporozoite stage of Plasmodium berghei ANKA infected in C57BL/6J mouse assessed as reduction in liver parasite load at 80 mg/kg/, po administered for 3 days measured after 48 hrs by luciferase reporter gene assay relative to control; format: functional; design: scale not given: the % may be the effect or the level left
Outline: as §5

[23] = Half life in mouse hepatocytes at 1 uM by LC-MS/MS analysis; format: ADME, cell-based, Hepatocyte
Outline: as §2

Plasmodium falciparum [24] = experiment: Antimalarial activity against mutidrug resistant Plasmodium falciparum TM91C235 after 48 hrs by [3H]hypoxanthine incorporation assay; format: functional, organism-based
Outline: as §4

Plasmodium berghei [25] = experiment: Antimalarial activity against Plasmodium berghei ANKA infected in C57Bl6 mouse assessed as reduction of parasitemia at 10 to 20 mg/kg/day, po administered for day 3 to 5 by Thompson test; format: functional, organism-based
Outline: as §3

Plasmodium berghei [26] = experiment: Antimalarial activity against sporozoite stage of Plasmodium berghei infected in human Huh7 cells assessed as inhibition of parasite infection at 0.125 uM pre-incubated for 24 hrs followed by parasite infection measured after 48 hrs by bioluminescence assay; format: functional; conditions: Huh-7
[27] = Intrinsic clearance in human hepatocytes assessed per 10^6 cells at 1 uM by LC-MS/MS analysis; format: ADME, cell-based, Hepatocyte; conditions: read-out: CLH
Outline: as §2

Hepatocyte [28] = experiment: Metabolic stability in human hepatocytes assessed as compound remaining at 1 uM after 60 mins by LC-MS/MS analysis; format: ADME, cell-based; conditions: 2 h, in the assay text read “120 mins” for “60 mins”
Outline: as §2

[29] = Half life in human liver microsomes at 1 uM by LC-MS/MS analysis; format: ADME
Plasmodium berghei [30] = experiment: Antimalarial activity against Plasmodium berghei ANKA infected in C57Bl6 mouse assessed as increase in cure rate at 80 mg/kg/day, po administered for day 3 to 5 by Thompson test; format: functional, organism-based
Outline: as §3

Plasmodium berghei [31] = experiment: Antimalarial activity against Plasmodium berghei ANKA infected in C57Bl6 mouse assessed as increase in survival rate at 80 mg/kg/day, po administered for day 3 to 5 by Thompson test; format: functional, organism-based
Outline: as §3

Mus musculus [32] = experiment: Toxicity in Plasmodium berghei ANKA infected C57Bl6 mouse at 80 mg/kg/day, po administered for 3 days measured 2 times a day for 31 days; format: organism-based; conditions: in vivo, 744 h

## COc1cc(NC(C)CCCN)c2ncccc2c1 (stereo unspecified) [PRIMAQUINE]
Plasmodium berghei [1]
  % infection at 10 µM: 62%

## C[C@H]1[C@@H](O)O[C@@H]2O[C@@]3(C)CC[C@H]4[C@H](C)CC[C@@H]1[C@@]24OO3 [ARTENIMOL]
Plasmodium falciparum [2]
  IC50: 440 nM

## CC(CCNCC12CC3CC(CC(C3)C1)C2)Nc1c(F)cnc2cc(Cl)ccc12 (stereo unspecified)
Plasmodium berghei [3]
  IC50: 310 nM
HepG2
  IC50: 3.97 µM
[4]
  half-life at 1 µM: 21 min
Hepatocyte [5]
  Drug metabolism: metabolite_detected
Plasmodium berghei [6]
  % infection at 2 µM: 13%
Hepatocyte [7]
  Drug metabolism: metabolite_detected
Plasmodium berghei [8]
  MST: 18.4 days
Hepatocyte [9]
  t1/2: 78 min
[10]
  logP: 3.25
Plasmodium berghei [11]
  Activity: Dose dependent effect
  MCD: 80 mg/kg/day
[12]
  hepatocyte CLint at 1 µM: 8.7 µL/min/1e6 cells
Hepatocyte [13]
  Drug metabolism: metabolite_detected
Plasmodium berghei [14]
  MST: 26.2 days
[15]
  IC50: 0.61 equiv
Plasmodium falciparum [16]
  IC50: 238 nM
Hepatocyte [17]
  Drug metabolism: metabolite_detected
Plasmodium falciparum [18]
  IC50: 135 nM
Plasmodium berghei [19]
  MST: >31 days
Mus musculus [20]
  Activity: Non-toxic
Plasmodium berghei [21]
  Activity: 84%
Plasmodium berghei [22]
  Activity: 92%
[23]
  half-life at 1 µM: 79 min
Plasmodium falciparum [24]
  IC50: 197 nM
Plasmodium berghei [25]
  Activity: inactive
Plasmodium berghei [26]
  inhibition at 0.125 µM: 38%
[27]
  hepatocyte CLint at 1 µM: 8.9 µL/min/1e6 cells
Hepatocyte [28]
  Stability: 32%
[29]
  half-life at 1 µM: 13 min

## Fc1ccc2scc(CNCCCNc3ccnc4cc(Cl)ccc34)c2c1
Plasmodium berghei [30]
  Activity: inactive
Plasmodium berghei [19]
  MST: 14 days
Mus musculus [20]
  Activity: Toxic
Plasmodium berghei [31]
  Activity: inactive
Mus musculus [32]
  Activity: Non-toxic
